Measured values of several laboratories.
Protocols differ between the studies behind these lines.
Read-out: cell growth or viability

| Compound | cell line | technique | time | IC50 [µM] |
| --- | --- | --- | --- | --- |
| CC(=NN=c1scc(-c2ccccc2)n1C)c1c(O)c2ccccc2oc1=O | human Skin fibroblast | MTT | 48 h | > 100 |
| Cn1ncnc1[C@H]1c2n[nH]c(=O)c3cc(F)cc(c23)N[C@@H]1c1ccc(F)cc1 | MB002 | – | 7 days | 0.00373 |
| Oc1ccc(Nc2nc(-c3ccc(Cl)cc3)cs2)cc1 | WM278 | MTS | 72 h | 23.6 |
| COc1cc(Nc2nccc(-c3cnn4nc(OC)ccc34)n2)cc(C(F)(F)F)c1 | T84 | ATP luminescence | – | 1.3 |
| CN1CCN(CCOc2cc(OC3CCOCC3)c3c(Nc4c(Cl)ccc5c4OCO5)ncnc3c2)CC1 | HD-MB03 | – | 7 days | > 10 |
| CC(=O)c1sc(=NN=C(C)c2c(O)c3ccccc3oc2=O)[nH]c1C | human Skin fibroblast | MTT | 48 h | > 100 |
| CC1(C)CCC(CN2CCN(c3ccc(C(=O)NS(=O)(=O)c4ccc(NCC5CCOCC5)c([N+](=O)[O-])c4)c(Oc4cnc5[nH]ccc5c4)c3)CC2)=C(c2ccc(Cl)cc2)C1 | MB002 | – | 7 days | > 10 |
| CC(=NN=c1sc(N=Nc2ccccc2)c(C)n1C)c1c(O)c2ccccc2oc1=O | human Skin fibroblast | MTT | 48 h | > 100 |
| CC(C)C[C@H](NC(=O)[C@H](Cc1ccccc1)NC(=O)c1cnccn1)B(O)O | T84 | ATP luminescence | – | 0.018 |
| O=C(N/N=C/c1c(O)ccc2ccccc12)c1cc(-c2ccc3ccccc3c2)n[nH]1 | WM278 | MTS | 48 h | 8 |
